We go through seven compounds from ChEMBL document CHEMBL4828740, “Discovery of Quinoxaline-Based P1-P3 Macrocyclic NS3/4A Protease Inhibitors with Potent Activity against Drug-Resistant Hepatitis C Virus Variants” (J Med Chem, 2021).

Broadly, the Tmax is the time at which the peak concentration occurs. As a reminder, the EC50 is the concentration at which the effect is half-maximal. A higher EC50 goes with a less potent agent. The AUC(0-t) is exposure summed from dosing to a finite time, without extrapolation to infinity. For orientation: Ki means the dissociation constant of the complex between target and ligand, obtained from inhibition or displacement. Read a high Ki as a looser hold on the target. As a reminder, the bioavailability is dose-corrected exposure relative to a reference, in per cent. A low value points to little systemic uptake. In general, Cmax refers to the peak of the concentration-time curve. As a reminder, the half-life is how long it takes for the measured level to halve. Higher therefore signals slow decline. As usually defined, the clearance is the rate of elimination divided by the concentration.

A short description of data set [1]: Tmax in Sprague-Dawley rat at 10 mg/kg, po measured after 0.25 to 24 hrs by LC-MS/MS analysis. It counts as ADME, organism-based. The settings on record: in vivo, time 0.25-24 hrs.
Data set [2] relates to Hepatitis C virus. As to the kind of experiment: Antiviral activity against HCV genotype 3a infected in human Huh7.5 cells incubated for 72 hrs by luciferase assay. The data set is classed as functional, organism-based, Hepacivirus hominis. As to conditions: subtype 3a, Huh7.5, 72 h. The procedure, abridged:
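Huh7.5 cells stably harboring the GT-3a replicon S52/SG-Feo SHI, seeded at 8,000 cells/well. Cells lysed in 1X Passive Lysis Buffer and luciferase activity measured. EC50 taken from drug inhibition curves.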

Data set [3] in a line: AUC(0 to 24 hrs) in Sprague-Dawley rat at 5 mg/kg, iv measured after 0.25 to 24 hrs by LC-MS/MS analysis. It counts as ADME, organism-based. Also on record: route intravenous, dose 5 mg/kg, time 0.25-24 hrs. As to conditions: in vivo.
Data set [4] has as its target T1, Hepatitis C virus serine protease, NS3/NS4A (Hepatitis C virus, UniProt A3EZI9+D2K2A8). As to the kind of experiment: Inhibition of HCV GT-1a NS3/4a protease using Ac-DE-D(Edans)-EE-Abu-c-[COO]-AS-K(Dabcy1)-NH2 preincubated for 1 hr followed by substrate addition. It counts as protein complex, Hepatitis C virus subtype 1a.
In data set [5] the test system is Hepatitis C virus. Nature of the data set: Antiviral activity against HCV genotype 1b harboring A156T mutant infected in human Huh7 cells incubated for 96 hrs by luciferase assay. As to conditions: subtype 1b, Huh-7, 96 h. It counts as functional, organism-based, Hepacivirus hominis. In outline: (§1)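 Con1 (GT-1b) luciferase reporter replicon carrying the H77 (GT-1a) NS3 protease region, with the mutation introduced by megaprimer site-directed mutagenesis. Cured Huh7 cells were grown in DMEM with 10% heat-inactivated FBS and 0.1 mM non-essential amino acids, electroporated with replicon RNA transcripts, and kept with serially diluted inhibitor. EC50 was taken directly from the inhibition curves.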

The nature of data set [6]: Volume of distribution at steady state in Sprague-Dawley rat at 5 mg/kg, iv measured after 0.25 to 24 hrs by LC-MS/MS analysis. The data set is classed as ADME, organism-based. As to conditions: in vivo, time 0.25-24 hrs, read-out: Vdss.
Data set [7] in a line: Oral bioavailability in Sprague-Dawley rat at 10 mg/kg measured after 0.25 to 24 hrs by LC-MS/MS analysis. It counts as ADME, organism-based. The settings on record: in vivo, time 0.25-24 hrs.
The nature of data set [8]: Cmax in Sprague-Dawley rat at 10 mg/kg, po measured after 0.25 to 24 hrs by LC-MS/MS analysis. As to conditions: in vivo. The data set is classed as ADME, organism-based. Also on record: route oral, time 0.25-24 hrs, dose 10 mg/kg.
The test system of data set [9] is Hepatitis C virus. Nature of the data set: Antiviral activity against HCV genotype 1b harboring D168A mutant infected in human Huh7 cells incubated for 96 hrs by luciferase assay. The data set is classed as functional, organism-based, Hepacivirus hominis. As to conditions: subtype 1b, Huh-7, 96 h. In outline: as §1
Data set [10] deals with Hepatitis C virus. As to the kind of experiment: Antiviral activity against HCV genotype 1b infected in human Huh7 cells incubated for 96 hrs by luciferase assay. It counts as functional, organism-based, Hepacivirus hominis. The settings on record: Huh-7, 96 h. In outline:
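Con1 (GT-1b) luciferase reporter replicon carrying the H77 (GT-1a) NS3 protease region, either WT or with A156T or D168A introduced by megaprimer mutagenesis. Cured Huh7 cells grown in DMEM with 10% heat-inactivated FBS and 0.1 mM non-essential amino acids. Cells electroporated with replicon RNA and kept with serially diluted inhibitor.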

A short description of data set [11]: Half life in Sprague-Dawley rat at 10 mg/kg, po measured after 0.25 to 24 hrs by LC-MS/MS analysis. The settings on record: in vivo, time 0.25-24 hrs. It counts as ADME, organism-based.
The nature of data set [12]: Half life in Sprague-Dawley rat at 5 mg/kg, iv measured after 0.25 to 24 hrs by LC-MS/MS analysis. It counts as ADME, organism-based. The settings on record: in vivo, time 0.25-24 hrs.
The target in data set [13] is T1, Hepatitis C virus serine protease, NS3/NS4A. As to the kind of experiment: Inhibition of HCV GT-3a NS3/4a protease using Ac-DE-D(Edans)-EE-Abu-c-[COO]-AS-K(Dabcy1)-NH2 preincubated for 1 hr followed by substrate addition. It counts as protein-complex assay, Hepatitis C virus subtype 3a.
Data set [14] can be described thus: Clearance in Sprague-Dawley rat at 5 mg/kg, iv measured after 0.25 to 24 hrs by LC-MS/MS analysis. The data set is classed as ADME, organism-based. As to conditions: in vivo, time 0.25-24 hrs.

With `COc1ccc2nc(C)c(O[C@@H]3C[C@H]4C(=O)N[C@]5(C(=O)NS(=O)(=O)C6(C)CC6)C[C@H]5/C=C/CCCCC[C@H](NC(=O)OC5(C(F)(F)F)CCCC5)C(=O)N4C3)nc2c1`, the Tmax in data set [1] was determined as 3 h. Besides, the EC50 stood at 130 nM in data set [2], 6.2 nM in data set [5], 20 nM in [9] and 0.3 nM in data set [10]. In [3], this compound gave an AUC(0-t) of 2.7 µM·h. Moreover, the Ki in data set [4] came out at 1.3 nM; in data set [13] it was 104 nM. For the same compound, the Vd in data set [6] came out at 3.9 L/kg. This compound gave a bioavailability in [7] of 11%. In [8], this compound registered a Cmax of 110 nM. The figures for the half-life in data set [11] and in data set [12] were 4.9 h and 5.3 h, respectively. In data set [14], the clearance worked out at 37 mL/min/kg.
Turning to `COc1ccc2nc(O[C@@H]3C[C@H]4C(=O)N[C@]5(C(=O)NS(=O)(=O)C6(C)CC6)C[C@H]5/C=C/CCCCC[C@H](NC(=O)O[C@@H](C)C(C)C)C(=O)N4C3)c(C(F)(F)F)nc2c1`, the concentration for a half-maximal effect (EC50) in data set [2] was 1500 nM; in data set [5], 8.7 nM; in data set [9] it was 3.1 nM; in [10], 0.9 nM. For the same compound, the Ki in [4] came out at 6.1 nM; in [13], 447 nM.
On to `COc1ccc2nc(O[C@@H]3C[C@H]4C(=O)N[C@]5(C(=O)NS(=O)(=O)C6(C)CC6)C[C@H]5/C=C/CCCCC[C@H](NC(=O)OC(C)(C)C(F)(F)F)C(=O)N4C3)c(C(F)(F)F)nc2c1`, for which the EC50 in [2] was determined as 330 nM; in [5] it was 10 nM; in [9], 4.3 nM; in data set [10] it was 1 nM. Besides, the values for the Ki in data set [4] and in data set [13] were 3.6 nM and 390 nM, respectively.
On to `COc1ccc2nc(C)c(O[C@@H]3C[C@H]4C(=O)N[C@]5(C(=O)NS(=O)(=O)C6(C)CC6)C[C@H]5/C=C/CCCCC[C@H](NC(=O)OC5(C(F)(F)F)CCC5)C(=O)N4C3)nc2c1`, for which the EC50 stood at 310 nM in [2], 5.9 nM in data set [5], 25 nM in [9] and 0.3 nM in data set [10]. Further, the figures for the Ki in data set [4] and in data set [13] were 1.5 nM and 96 nM, respectively.
For the compound `COc1ccc2nc(C)c(O[C@@H]3C[C@H]4C(=O)N[C@]5(C(=O)NS(=O)(=O)C6(C)CC6)C[C@H]5/C=C/CCCCC[C@H](NC(=O)OC(C)(C)C)C(=O)N4C3)nc2c1`, the Tmax in [1] was found to be 1.4 h. For the same compound, the EC50 in data set [2] turned out to be 300 nM; in [5], 2.1 nM; in data set [9], 2.2 nM; in data set [10], 0.6 nM. In data set [3], this compound yielded an AUC(0-t) of 2.2 µM·h. Further, the Ki was 3.6 nM in data set [4] and 119 nM in data set [13]. Moreover, the Vd in data set [6] was 3.5 L/kg. The bioavailability in [7] turned out to be 10%. The same compound registered a Cmax in [8] of 180 nM. Also, the half-life in data set [11] is 3 h; in data set [12] it was 5.2 h. The compound further displayed a clearance in data set [14] of 51 mL/min/kg.
For `COc1ccc2nc(O[C@@H]3C[C@H]4C(=O)N[C@]5(C(=O)NS(=O)(=O)C6(C)CC6)C[C@H]5/C=C/CCCCC[C@H](NC(=O)OC5(C(F)(F)F)CCC5)C(=O)N4C3)c(C(F)(F)F)nc2c1`, the concentration for a half-maximal effect (EC50) in [2] amounted to 900 nM; in [5], 5.1 nM; in data set [9] it was 7.8 nM; in data set [10], 1.4 nM. The values for the inhibition constant (Ki) in [4] and in data set [13] were 2 nM and 133 nM, respectively.
With `COc1ccc2nc(O[C@@H]3C[C@H]4C(=O)N[C@]5(C(=O)NS(=O)(=O)C6(C)CC6)C[C@H]5/C=C/CCCCC[C@H](NC(=O)OC5(C(F)(F)F)CCCC5)C(=O)N4C3)c(C(F)(F)F)nc2c1`, the EC50 in data set [2] was found to be 290 nM; in data set [5], 19 nM; in data set [9], 5.2 nM; in data set [10], 0.7 nM. The Ki was found to be 5.7 nM in data set [4] and 414 nM in data set [13].
